From PubChem BioAssay
Hep lipid drop: inhibitors of hepatocyte lipid droplet formation, primary screen, imaging, high-throughput imaging, BODIPY stain | AML12 mouse hepatocytes, oleate lipid droplets | inhibition, % at 6.5 µM | 0.4% of 240,000 active;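 active = lipid droplet intensity inhibited by at least 50%, with more than 500 cells counted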
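Material: mouse AML12 hepatocyte cell line, fixed after treatment; Timing: compound with oleate, overnight; Technique: high-content imaging of BODIPY-stained droplets and DAPI nuclei; Probe or stimulus: oleate, 100 µM final; Dosing: compound at 6.5 µM only.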
HSF1 inh: HSF1 inhibitors in luciferase reporter cells, primary screen, cell-based, NIH3T3, luminescence; NIH3T3-HGL HSE-luciferase, MG132-induced, luminescence 8 h; stronger effect = lower value; 0.77% of 300,000 active; activity change, negative = inhibition, % at 7.5 µM (by protocol); AID 2098, 2009;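 active = more than half of replicate wells show activity change below -50%, luminescence cut by over half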;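 note: luciferase reports HSF-1 transcriptional activity via heat shock element; 0% = median of DMSO wells and -100% = zero luminescence signal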
HSF1 activator: HSF-1 activators, primary screen, NIH3T3-HGL cells, MG132 stress, luminescence, single point; NIH3T3-HGL HSF-1 luciferase reporter, 8 h; 100% = twice DMSO control signal; 1.7% of 300,000 active; activation, % at 9 µM;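 active = mean replicate activation of at least 50% with a set share of replicates each reaching 50%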;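 note: 0% = median of the neutral control wells and 100% = twice that signal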
PHOSPHO1 inh: PubChem AID 1565 | recombinant PHOSPHO1, absorbance phosphatase assay | inhibition, % at 13.3 µM | 1.1% of 290,000 active | Phosphoethanolamine/phosphocholine phosphatase (Homo sapiens), Q8TCT1; in the data active = inhibition above about 60%
Target sequence (Q8TCT1 whole entry, looked up): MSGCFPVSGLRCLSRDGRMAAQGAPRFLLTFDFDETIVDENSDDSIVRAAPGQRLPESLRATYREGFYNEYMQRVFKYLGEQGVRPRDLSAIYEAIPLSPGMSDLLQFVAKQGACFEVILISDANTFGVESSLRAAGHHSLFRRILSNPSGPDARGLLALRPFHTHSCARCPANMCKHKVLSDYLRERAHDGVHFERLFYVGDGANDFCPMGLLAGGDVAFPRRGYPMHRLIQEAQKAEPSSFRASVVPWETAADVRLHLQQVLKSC
CHT inh: inhibitors of human choline transporter CHT | CHT-expressing cells, membrane potential dye, choline response; stronger effect = lower value | B-score at 10 µM | High affinity choline transporter 1 (Homo sapiens), Q9GZV3 | 0.86% of 310,000 active | AID 488975, 2010;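 active = B-score over 3 SD under the library average, and starting fluorescence ratio not unusually high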;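 note: choline stimulus applied at its EC90 after an EC20 pre-addition; B-score computed on integrated fluorescence ratio after choline addition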
CHT allo act: CHT positive allosteric modulators, primary screen, cell-based, membrane potential dye, choline EC20 | CHT-expressing cells; stronger effect = higher value; LV-AA mutant CHT in HEK293 cells | B-score at 10 µM | 0.49% of 310,000 active | AID 488977, 2010;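 active = initial fluorescence not abnormally high and integrated response B-score, plate-corrected, over 3 SD above library mean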
Active calls of the source: *; i = inactive; · = no result shown. Rows were chosen to be rich in hits. Some 4.9% of all compounds tested hit in one or more screens of this group.

SMILES	Hep lipid drop	HSF1 inh	HSF1 activator	PHOSPHO1 inh	CHT inh	CHT allo act
CCOC(=S)SCC(=O)Nc1nc(C)c(C)s1	-21	164	236*	6	i	i
Cc1ccc(C(=O)Nc2ncc(C)s2)o1	3	11	41	0	i	i
COc1ccc(-c2oc(=O)n(C)c2-c2ccc(OC)cc2)cc1	-1	10	10	61*	i	i
O=C1CCc2cc(S(=O)(=O)NCCC(=O)NC3CCN(Cc4ccccc4)CC3)ccc2N1	·	·	·	16	i	i
CCOc1ccc(N(C)S(=O)(=O)c2ccc3[nH]cc(C(=O)NCC4CCCO4)c(=O)c3c2)cc1 (stereo not given)	2	1	-10	16	i	i
Cc1ccc(C(=O)O)cc1NC(=S)NC(=O)c1ccc(-c2ccccc2)cc1	1	0	41	44	i	i
COCC(=O)Nc1ccc([N+](=O)[O-])cc1C	8	-6	-10	5	i	i
CCOc1ccc(CCNC(=O)COC(=O)c2ccc(Cl)nc2)cc1OCC	·	-4	-9	·	i	i
Cc1cc(C)cc(N=c2c([N+](=O)[O-])nn(-c3ccc4c(c3)OCCO4)n2O)c1	5	-6	-25	11	i	i
C=CCn1c(Cc2c[nH]c3ccccc23)n[nH]c1=S	·	-9	-1	95*	i	i
CC1(C)CC(NC(=O)c2ccc(Br)o2)CC(C)(C)N1	16	0	2	39	i	i
CC(=O)c1cccc(NC(=O)C2CC(=O)N(CCc3ccccc3)C2)c1 (stereo not given)	7	-59*	-68	32	i	i
Cc1oc2ccc(O)c(CN(C)C)c2c1C(=O)c1ccccc1	4	11	17	-1	i	i
Cc1cc(N/N=C/c2ccc([N+](=O)[O-])o2)nc2ccccc12	3	43	65*	20	i	i
COc1ccc(C2=NOC(C(=O)Nc3c(C)n(C)n(-c4ccccc4)c3=O)C2)cc1OC (stereo not given)	·	-73*	-79	19	i	i
Nc1nc(-c2ccco2)c(-c2ccco2)s1	·	10	11	88*	i	i
Cc1ccc(OCc2nnc(SCC(=O)c3ccccc3)n2-c2ccccc2)cc1	-4	7	18	5	i	i
COc1ccc(Nc2nc(C)cc(C)c2C(N)=O)cc1OC	·	-3	-2	40	i	i
CCOC(=O)c1c(-c2ccccc2)oc2ccc(OCC(=O)NNC(=O)CCCC(=O)O)cc12	-11	-8	-25	-1	i	i
COc1ccc2c(c1)CCc1c(C(=O)N(C)c3ccccc3)noc1-2	-12	37	69*	2	i	i
O=C(CSC(=S)N1CCCCC1)Nc1nc(-c2ccccc2)c(-c2ccccc2)o1	·	-3	14	23	i	i
Cc1ccc2c(c1)N(Cc1ccc([N+](=O)[O-])cc1)C=NS2(=O)=O	-26	-65*	-71	22	i	i
CC(CC(=O)N1CCc2ccccc21)n1cccn1 (stereo not given)	5	-6	-5	18	i	i
CSc1nc(N(CCO)CCO)c2sc3nc(-c4ccco4)c4c(c3c2n1)CCC4	-10	6	24	79*	·	·
CC1CCN(c2ncnc3c2cnn3-c2ccccc2)CC1	·	35	57*	-3	i	i
COc1cc(Br)cc(/C=C/c2ccc3cccc(O)c3n2)c1O	-5	63	85*	-23	i	i
CCOc1ccc2nc(NC(=S)NCc3ccccc3)sc2c1	-2	-14	-2	72*	i	i
